Laboratory results: ChEMBL document CHEMBL1125826, “Synthesis and biological activity of 5-amino- and 5-hydroxyquinolones, and the overwhelming influence of the remote N1-substituent in determining the structure-activity relationship” (1991)
Values after ≈ are worked out from the molar mass of the structure shown.

How the values were obtained:
Assay type in all cases: functional
[1] = target: DNA gyrase (Escherichia coli) (UniProt P0AES6+P0AES4); assay: Minimum inhibitory concentration against Escherichia coli DNA-gyrase in supercoiling assay
Enterobacter cloacae = assay: Antibacterial activity was determined against gram negative organism, Enterobacter cloacae MA2646; conditions: Enterobacter cloacae; read-out: MIC
Escherichia coli [2] = assay: Antibacterial activity was determined against gram negative organism, Escherichia coli vogel; conditions: Escherichia coli; read-out: MIC
How it was run: (§1)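 MIC (µg/mL) by standard microtitration against a panel of 10 Gram-positive and Gram-negative organisms; values averaged from multiple experiments.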

Escherichia coli [3] = assay: The in vivo potency was determined in female charles river CD-1 mice infected with Escherichia coli after peroral administration; conditions: for ED50: Escherichia coli, po, read-out: PD50
How it was run: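 Acute lethal systemic infection in female CD-1 mice, 16 mice per route; single dose given orally by gavage at the time of challenge; median protective dose (PD50, mg/kg) determined.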

Escherichia coli [4] = assay: The in vivo potency was determined in female charles river CD-1 mice infected with Escherichia coli after sc administration; conditions: Escherichia coli, sc; read-out: PD50
How it was run: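 Acute lethal systemic infection in female CD-1 mice, 16 mice per route; single subcutaneous dose given at the time of challenge; median protective dose (PD50, mg/kg) determined.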

Bacteria [5] = assay: MIC ratio measured as the mean MICs of gram-negative bacteria
How it was run: (§2)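 Geometric mean of the microtitration MICs (µg/mL) over the Gram-negative organisms, and separately over the Gram-positive organisms, of the 10-strain panel; individual MICs averaged from multiple experiments.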

Bacteria [6] = assay: MIC ratio measured as the mean MICs of gram-positive bacteria; how it was run: as §2
Klebsiella pneumoniae = assay: Antibacterial activity was determined against gram negative organism, Klebsiella pneumoniae MGH-2; conditions: Klebsiella pneumoniae; read-out: MIC; how it was run: as §1
Pseudomonas aeruginosa = assay: Antibacterial activity was determined against gram negative organism, Pseudomonas aeruginosa UI-18; conditions: Pseudomonas aeruginosa; read-out: MIC; how it was run: as §1
Bacteria [7] = assay: Antibacterial activity was determined against gram negative organism, Providencia rettgeri. M1771; conditions: Bacteria; read-out: MIC; how it was run: as §1
Staphylococcus aureus [8] = assay: Antibacterial activity was determined against gram positive organism, Staphylococcus aureus H228; conditions: Staphylococcus aureus; read-out: MIC; how it was run: as §1
Streptococcus pneumoniae = assay: Antibacterial activity was determined against gram positive organism, Streptococcus pneumoniae SV-1; conditions: Streptococcus pneumoniae; read-out: MIC; how it was run: as §1
Enterococcus faecalis = assay: Antibacterial activity was determined against gram positive organism, Streptococcus faecalis MGH-2; conditions: Enterococcus faecalis; read-out: MIC; how it was run: as §1
Staphylococcus aureus [9] = assay: Antibacterial activity was determined against gram positive organism, Staphylococcus aureus UC76; conditions: Staphylococcus aureus; read-out: MIC; how it was run: as §1
Streptococcus pyogenes = assay: Antibacterial activity was determined against gram positive organism, Streptococcus pyogenes C203; conditions: Streptococcus pyogenes; read-out: MIC; how it was run: as §1

SMILES | MIC [1] [µg/mL] | MIC (Enterobacter cloacae) [µg/mL] | MIC (Escherichia coli [2]) [µg/mL] | ED50 (Escherichia coli [3]) [mg/kg] | ED50 (Escherichia coli [4]) [mg/kg] | Geometric mean MIC over Gram-negative bacteria (µg/mL) (Bacteria [5]) | Geometric mean MIC over Gram-positive bacteria (µg/mL) (Bacteria [6]) | MIC (Klebsiella pneumoniae) [µg/mL] | MIC (Pseudomonas aeruginosa) [µg/mL] | MIC (Bacteria [7]) [µg/mL] | MIC (Staphylococcus aureus [8]) [µg/mL] | MIC (Streptococcus pneumoniae) [µg/mL] | MIC (Enterococcus faecalis) [µg/mL] | MIC (Staphylococcus aureus [9]) [µg/mL] | MIC (Streptococcus pyogenes) [µg/mL] | PD50 (Escherichia coli [3]) [mg/kg]
CCNCC1CCN(c2c(F)cc3c(=O)c(C(=O)O)cn4c3c2OCC4C)C1 (centres undefined) | 0.5 (≈ 1.28 µM) | 0.2 (≈ 0.514 µM) | 0.2 (≈ 0.514 µM) | > 100 | 11 | 0.4 | 0.057 | 0.4 (≈ 1.03 µM) | 0.8 (≈ 2.05 µM) | 0.8 (≈ 2.05 µM) | 0.2 (≈ 0.514 µM) | 0.1 (≈ 0.257 µM) | 0.1 (≈ 0.257 µM) | 0.025 (≈ 0.0642 µM) | 0.013 (≈ 0.0334 µM) | 
O=C(O)c1cn(C2CC2)c2cc(N3CCNCC3)c(F)c(O)c2c1=O | 1 (≈ 2.88 µM) | 0.05 (≈ 0.144 µM) | 0.025 (≈ 0.072 µM) | 3 | 0.1 |  |  | 0.1 (≈ 0.288 µM) | 0.4 (≈ 1.15 µM) | 0.1 (≈ 0.288 µM) | 3.1 (≈ 8.92 µM) | 0.8 (≈ 2.3 µM) | 0.8 (≈ 2.3 µM) | 0.2 (≈ 0.576 µM) | 0.4 (≈ 1.15 µM) | 
NC1CCN(c2cc3c(c(O)c2F)c(=O)c(C(=O)O)cn3C2CC2)C1 (centres undefined) | 1 (≈ 2.88 µM) | 0.025 (≈ 0.072 µM) | 0.013 (≈ 0.0374 µM) | 3 | 0.4 | 0.038 | 0.066 | 0.025 (≈ 0.072 µM) | 0.2 (≈ 0.576 µM) | 0.05 (≈ 0.144 µM) | 0.1 (≈ 0.288 µM) | 0.05 (≈ 0.144 µM) | 0.2 (≈ 0.576 µM) | 0.013 (≈ 0.0374 µM) | 0.1 (≈ 0.288 µM) | 
CCNCC1CCN(c2c(F)c(N)c3c(=O)c(C(=O)O)cn4c3c2OCC4C)C1 (centres undefined) | 7.5 (≈ 18.5 µM) | 1.6 (≈ 3.96 µM) | 0.8 (≈ 1.98 µM) | > 100 | 8 | 2.09 | 0.26 | 0.8 (≈ 1.98 µM) | 12.5 (≈ 30.9 µM) | 3.1 (≈ 7.66 µM) | 0.8 (≈ 1.98 µM) | 0.4 (≈ 0.989 µM) | 0.4 (≈ 0.989 µM) | 0.1 (≈ 0.247 µM) | 0.1 (≈ 0.247 µM) | 
CC1CN(c2c(F)cc3c(=O)c(C(=O)O)cn(C4CC4)c3c2F)CC(C)N1 (centres undefined) | 2.5 (≈ 6.62 µM) | 0.05 (≈ 0.132 µM) | 0.05 (≈ 0.132 µM) |  | 0.4 | 0.11 | 0.23 | 0.1 (≈ 0.265 µM) | 0.4 (≈ 1.06 µM) | 0.2 (≈ 0.53 µM) | 0.2 (≈ 0.53 µM) | 0.4 (≈ 1.06 µM) | 0.4 (≈ 1.06 µM) | 0.05 (≈ 0.132 µM) | 0.4 (≈ 1.06 µM) | 0.8
Nc1c(F)c(N2CCNCC2)cc2c1c(=O)c(C(=O)O)cn2C1CC1 | 1 (≈ 2.89 µM) | 0.013 (≈ 0.0375 µM) | 0.013 (≈ 0.0375 µM) | 4 | 0.3 | 0.038 | 0.087 | 0.025 (≈ 0.0722 µM) | 0.8 (≈ 2.31 µM) | 0.025 (≈ 0.0722 µM) | 0.1 (≈ 0.289 µM) | 0.1 (≈ 0.289 µM) | 0.1 (≈ 0.289 µM) | 0.025 (≈ 0.0722 µM) | 0.2 (≈ 0.577 µM) | 
CC1CN(c2c(F)cc3c(=O)c(C(=O)O)cn(C4CC4)c3c2F)CCN1 (centres undefined) | 1 (≈ 2.75 µM) | 0.05 (≈ 0.138 µM) | 0.025 (≈ 0.0688 µM) | 0.8 | 0.4 | 0.066 | 0.26 | 0.025 (≈ 0.0688 µM) | 0.4 (≈ 1.1 µM) | 0.1 (≈ 0.275 µM) | 0.2 (≈ 0.55 µM) | 0.4 (≈ 1.1 µM) | 0.4 (≈ 1.1 µM) | 0.1 (≈ 0.275 µM) | 0.4 (≈ 1.1 µM) | 
CCNCC1CCN(c2cc3c(cc2F)c(=O)c(C(=O)O)cn3C2CC2)C1 (centres undefined) | 1 (≈ 2.68 µM) | 0.4 (≈ 1.07 µM) | 0.2 (≈ 0.536 µM) | 35 | 2 | 0.46 | 0.1 | 0.2 (≈ 0.536 µM) | 1.6 (≈ 4.28 µM) | 0.8 (≈ 2.14 µM) | 0.4 (≈ 1.07 µM) | 0.2 (≈ 0.536 µM) | 0.2 (≈ 0.536 µM) | 0.013 (≈ 0.0348 µM) | 0.05 (≈ 0.134 µM) | 
CCNCC1CCN(c2cc3c(c(N)c2F)c(=O)c(C(=O)O)cn3C2CC2)C1 (centres undefined) | 1 (≈ 2.57 µM) | 0.1 (≈ 0.257 µM) | 0.1 (≈ 0.257 µM) | 90 | 3 | 0.26 | 0.057 | 0.2 (≈ 0.515 µM) | 0.8 (≈ 2.06 µM) | 0.8 (≈ 2.06 µM) | 0.2 (≈ 0.515 µM) | 0.05 (≈ 0.129 µM) | 0.025 (≈ 0.0644 µM) | 0.025 (≈ 0.0644 µM) | 0.1 (≈ 0.257 µM) | 
CCn1cc(C(=O)O)c(=O)c2c(N)c(F)c(N3CC(C)NC(C)C3)c(F)c21 (centres undefined) | 7.5 (≈ 19.7 µM) | 0.8 (≈ 2.1 µM) | 0.4 (≈ 1.05 µM) |  |  | 1.58 | 4.79 | 0.8 (≈ 2.1 µM) | 12.5 (≈ 32.9 µM) | 3.1 (≈ 8.15 µM) | 1.6 (≈ 4.21 µM) | 12.5 (≈ 32.9 µM) | 6.3 (≈ 16.6 µM) | 0.8 (≈ 2.1 µM) | 25 (≈ 65.7 µM) | 
CCn1cc(C(=O)O)c(=O)c2c(N)c(F)c(N3CCNCC3)cc21 | 2.5 (≈ 7.48 µM) | 0.2 (≈ 0.598 µM) | 0.2 (≈ 0.598 µM) |  |  | 0.6 | 0.11 | 0.4 (≈ 1.2 µM) | 3.1 (≈ 9.27 µM) | 1.6 (≈ 4.79 µM) | 0.4 (≈ 1.2 µM) | 0.1 (≈ 0.299 µM) | 0.2 (≈ 0.598 µM) | 0.05 (≈ 0.15 µM) | 0.05 (≈ 0.15 µM) | 
